HNF4A DNA FP: change in binding of human HNF4 alpha to DNA; 0.3% of 360,000 active; HNF4a-FITC DNA binding, fluorescence polarization, 1 h; P41235; activity change, % at 10 µM; in the data active means activity change above about 30%, passing the limit was not always enough
Tb MetRS inh: blocks T. brucei methionyl-tRNA synthetase activity | purified T. brucei MetRS, ATP depletion, Kinase-Glo luminescence | inhibition, % at 11.9 µM | 0.4% of 360,000 active;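 active means inhibition above a per-plate cutoff of the control wells' mean inhibition plus 3 SD, cut at about 5.5% in these data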
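Dosing: 11.9 µM single point; system: parasite MetRS enzyme; technique: luminescence of leftover ATP; times: 15 min enzyme-compound preincubation, 2 h reaction, 10 min detection, 25 °C; replicates: each compound tested once; read-out basis: percent inhibition relative to median high and low control wells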
Rpn11 block: blocks the human proteasome subunit Rpn11. AID 588493. human 26S proteasome, Ub4-pepOG fluorescence polarization; 20S core pre-blocked with epoxomicin. inhibition, % at 20 µM. 0.59% of 360,000 active;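 active means inhibition at 20 µM, scaled to each plate's controls, above about 33%, limit read from the data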
Target sequence (O00487 whole entry, looked up): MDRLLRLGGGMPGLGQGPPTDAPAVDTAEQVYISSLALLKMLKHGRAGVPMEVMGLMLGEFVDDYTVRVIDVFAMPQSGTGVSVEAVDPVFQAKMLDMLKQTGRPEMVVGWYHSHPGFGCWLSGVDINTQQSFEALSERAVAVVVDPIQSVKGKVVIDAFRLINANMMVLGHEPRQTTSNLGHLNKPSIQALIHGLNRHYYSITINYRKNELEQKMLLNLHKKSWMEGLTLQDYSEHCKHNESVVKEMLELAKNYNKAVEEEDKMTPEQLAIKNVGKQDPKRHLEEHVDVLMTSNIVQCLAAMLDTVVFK
PREPL inhibitor: human PREPL enzyme inhibition. Q4J6C6. recombinant PREPL, fluorescence polarization activity-based probe. inhibition, % at 5.96 µM. 0.68% of 320,000 active; in the data active means inhibition above about 43%
CSN deneddyl inh: inhibitors of human CSN-mediated cullin deneddylation | Q92905 | inhibition, % at 12.5 µM | AID 651999 | 0.38% of 360,000 active | Purified CSN, SCF-Nedd8-OG deneddylation, fluorescence polarization;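 active means pattern-corrected inhibition above about 35%, with an unprinted fluorescence ratio check between 0.5 and 1.5, limit read from the data, passing the limit was not always enough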
Target sequence (Q92905 whole entry, looked up, one chain of several): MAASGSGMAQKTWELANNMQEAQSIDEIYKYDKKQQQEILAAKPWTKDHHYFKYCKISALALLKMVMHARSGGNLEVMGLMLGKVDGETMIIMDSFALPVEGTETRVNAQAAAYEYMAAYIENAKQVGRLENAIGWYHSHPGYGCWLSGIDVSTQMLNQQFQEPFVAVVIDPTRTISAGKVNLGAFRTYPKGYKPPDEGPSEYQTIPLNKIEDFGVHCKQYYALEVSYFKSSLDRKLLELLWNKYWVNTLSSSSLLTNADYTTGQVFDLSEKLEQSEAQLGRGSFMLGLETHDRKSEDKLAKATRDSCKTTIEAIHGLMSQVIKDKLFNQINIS
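Test system: Human Csn5 produced in HEK293T cells | Compound: 12.5 µM single point | Times: 90 min, room temperature | Signal: Fluorescence polarization readout | Read-out basis: % inhibition of substrate cleavage by Csn5 | Controls: no-enzyme wells high, enzyme-with-substrate wells low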
Neddyl block: inhibitors of human cullin neddylation; TR-FRET cullin neddylation, biochemical; inhibition, % at 25 µM; 0.58% of 360,000 active; P61081+Q13564; AID 651699; in the data active means inhibition above about 36%
Neddyl inh conf: confirmation of human cullin neddylation inhibitors. AID 652217. shares compounds with Neddyl block. TR-FRET cullin neddylation biochemical assay. calls only at 25 µM. 13% of 1,800 active; in the data active means inhibition above about 40%;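 further: neddylation substrate is the cullin 1 ring ligase complex with SKP2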
A number is an active result; n = inactive; x = no result shown; + = active, no number. In the library only some 2.4% were active in any assay of this set; here they are far more common.

SMILES | HNF4A DNA FP | Tb MetRS inh | Rpn11 block | PREPL inhibitor | CSN deneddyl inh | Neddyl block | Neddyl inh conf
OC[C@@H]1CN(Cc2ccccc2)C[C@H](n2cnc3c(NCc4ccncc4)ncnc32)O1 | n | n | n | x | n | n | x
NC(c1csc(Nc2ccccn2)n1)C1CCCCC1 (stereo unspecified) | n | n | n | x | n | n | x
N=c1c(C(=O)NCCN2CCOCC2)cc2c(=O)n3ccccc3nc2n1Cc1ccc(F)cc1 | n | n | n | n | n | 73 | x
O=[N+]([O-])c1ccc(N2CCN(Cc3ccccc3)CC2)s1 | n | n | n | n | n | n | x
CC(C)Nc1ncnc2c1ncn2[C@H]1CN(CCN2CCOCC2)C[C@@H](CO)O1 | n | n | n | x | n | n | x
CC(C)OC(=O)C(C#N)c1nc2ccccc2nc1N1CCCC1 (stereo unspecified) | n | n | n | n | n | 41 | n
CC(C)C(C(=O)NCc1ccccc1)N1CCN(C(=O)C2CCCO2)CC1 (stereo unspecified) | n | n | x | x | n | n | x
CCOC(=O)c1cnc(-n2cc(C)cn2)nc1NCc1ccc2c(c1)OCO2 | 48 | n | n | 58 | n | n | x
COC(=O)CN1C(=S)N(c2ccc(Cl)cc2)C(=O)C1CC(=O)Nc1ccc(F)cc1 (stereo unspecified) | n | n | n | n | n | n | x
COC1=C/C(=C/c2c(N)n3c(nc2=O)sc2cc(S(C)(=O)=O)ccc23)C=CC1=O | 96 | n | x | n | n | n | x
Cc1ccc(C(C)C)c(OCC(=O)N/N=C/c2cccn2C)c1 | n | n | n | n | n | n | x
COCc1c(C(=O)Nc2nnc(C3CC3)s2)oc2ccccc12 | n | n | n | x | n | n | x
N#C/C(=C/c1ccc(N2CCCCCC2)o1)c1cccc(F)c1 | n | n | x | n | n | n | x
CC12CCC(CC1O)C2C(=O)O (stereo unspecified) | n | n | n | x | n | n | x
CCCOC(=O)C1=C(C)N(C)C(=O)NC1c1cc2c(cc1[N+](=O)[O-])OCO2 (stereo unspecified) | n | n | n | n | n | 42.5 | n
CCCc1ccc2oc(C(=O)N3CCN(c4cnccn4)CC3)c(C)c2c1 | n | n | n | n | n | 40 | n
CC12CCC(=O)N1C(C(=O)N1CCN(c3ccc(C(F)(F)F)cc3[N+](=O)[O-])CC1)CS2 (stereo unspecified) | n | n | n | n | n | n | x
Nc1ccn([C@@H]2O[C@H](CNCc3ccc(OCC(=O)Nc4nccs4)cc3)[C@@H](O)[C@H]2O)c(=O)n1 | n | n | n | x | n | n | x
Nc1ccc(S(=O)(=O)c2ccc(N)nc2)cc1 | n | n | n | x | n | n | x
CC1CC(=O)C2=C(C1)Nc1ccccc1N=C2 (stereo unspecified) | n | n | n | n | n | n | x
CC(=O)c1ccc(NC(=O)CN2C(=O)NC(C)(C3CCCCC3)C2=O)cc1 (stereo unspecified) | n | n | n | n | n | n | x
COc1cccc(/C=C/C(=O)OCC(=O)c2cc(C)n(CC3CCCO3)c2C)c1OC (stereo unspecified) | n | n | n | n | n | 43 | n
c1ccc(-c2cc(N3CCOCC3)nc3ccccc23)cc1 | n | n | n | n | n | 46 | n
N#Cc1c(N)n(CCCN2CCOCC2)c2nc3ccccc3nc12 | n | n | n | n | n | x | x
CC1(C)Cc2c(c(-c3ccco3)nc3sc4c(NCCN5CCOCC5)ncnc4c23)CO1 | n | n | n | n | n | 51 | n
SMILES | HNF4A DNA FP | Tb MetRS inh | Rpn11 block | PREPL inhibitor | CSN deneddyl inh | Neddyl block | Neddyl inh conf
CCN(c1ccc(NC(=O)COC(=O)C2CCN(c3ccc(C(F)(F)F)cn3)CC2)cc1)C(C)C | n | n | n | x | n | n | x
Cc1cccc(-c2n[nH]nc2C2=CC(=O)CC(C)(C)C2)c1 | n | n | n | x | n | n | x
COc1cccc(/C=C/C(=O)OCC(=O)N2CCN(S(=O)(=O)c3ccc(Cl)cc3)CC2)c1 | n | n | n | n | n | 41 | n
Cc1occc1C(=O)Nc1cnn(CCCC(=O)O)c1 | n | n | n | n | n | n | x
COC(=O)c1nc2cc3c(cc2c(C)c1C(=O)OC)OCO3 | n | n | n | n | n | 57.5 | +
CCc1nc2ccc(C(=O)Nc3cccc(OC)c3)cn2c1N(CC)Cc1cccc(Br)c1 | n | n | n | x | n | n | x
C=CCN(CC=C)Cc1c(C)[nH]c2ccc(C(=O)OCC)cc2c1=O | n | n | n | n | n | 44 | n
CCOc1ccccc1C1C(C#N)=C(N)Oc2cc(N)ccc21 (stereo unspecified) | n | n | n | n | n | 46.7 | n
O=S(=O)(c1ccc(Cl)cc1)N1CCN(c2ccc(N3CCOCC3)nn2)CC1 | n | n | n | n | n | 43 | n
C=C(Cl)COc1ccc2c(CC)cc(=O)oc2c1 | n | n | n | n | n | 42 | n
CCOC(=O)c1ccc(-c2ccc(/C=N/NC(=O)CN(c3ccccc3Cl)S(C)(=O)=O)o2)cc1 | n | n | n | n | n | 50.6 | n
N=c1c(C(=O)NCc2ccco2)cc2c(=O)n3ccccc3nc2n1Cc1ccc(Cl)cc1 | n | n | n | n | n | 55 | n
COc1ccccc1NS(=O)(=O)c1cccc(C(=O)N/N=C/c2ccc(N3CCOCC3)cc2)c1 | n | n | n | n | n | 41 | n
CCOC(=O)/C=c1\s/c(=C\c2ccc(C(=O)OC)cc2)c(=O)n1CC(=O)Nc1ccccc1 | n | n | n | n | n | 40 | n
CCN(CC)S(=O)(=O)c1cccc(-c2nn(-c3ccccc3)cc2/C=C(\C#N)C(=O)NCc2ccco2)c1 | n | n | n | n | n | 39 | n
C=CCn1c(NCc2ccccc2O)nc2ccccc21 | n | n | n | n | n | n | x
N#CC1=C(N)Oc2cc(N)ccc2C1c1cccc(F)c1 (stereo unspecified) | n | n | n | n | n | n | x
CC1=C(C(=O)N2CCOCC2)CC(CC(=O)NCCCN(C)C)C(=O)N1CCCN1CCCC1=O (stereo unspecified) | n | n | x | x | n | n | x
COC(=O)[C@]12CCCCC=C1N(CCC1=CCCCC1)C(=O)[C@H](CC(=O)NCCCCc1ccccc1)C2 | n | n | x | x | n | n | x
O=C(O)c1ccc(/C=N/NC(=O)c2ccc(CN3c4cccc5cccc(c45)S3(=O)=O)cc2)cc1 | n | n | n | n | n | 50.7 | +
COc1cccc(C2CC(c3ccc(Cl)cc3)n3nc(N)nc3N2)c1 (stereo unspecified) | n | n | n | n | n | n | x
C[C@@H]1CCCCO[C@@H](CN(C)CC2CC2)[C@@H](C)CN([C@H](C)CO)C(=O)c2cc(N(C)C)ccc2O1 | n | n | n | x | n | n | x
O=c1c2ccccc2nc2c3ccccc3cnn12 | n | n | n | n | n | 44 | n
COc1ccc2c(c1)c1nc3ccccc3nc1n2CCn1c(=O)oc2ccccc21 | n | n | n | n | n | n | x
